Results as given in ChEMBL document CHEMBL1909509, “Mepyramine-JNJ7777120-hybrid compounds show high affinity to hH(1)R, but low affinity to hH(4)R” (Bioorg Med Chem Lett, 2011).
The source made the active and inactive calls. No cut-off for these calls is given here.

Tests used:
Histamine H4 receptor [1] = biological target: T1, Histamine H4 receptor (Homo sapiens, UniProt Q9H3N8); assay: Displacement of [3H]histamine from human H4R expressed in Sf9 cells co-expressing RGS19, Galphai2 and Gbeta1gamma2 after 60 mins by liquid scintillation counting
T1 sequence (Q9H3N8 whole entry): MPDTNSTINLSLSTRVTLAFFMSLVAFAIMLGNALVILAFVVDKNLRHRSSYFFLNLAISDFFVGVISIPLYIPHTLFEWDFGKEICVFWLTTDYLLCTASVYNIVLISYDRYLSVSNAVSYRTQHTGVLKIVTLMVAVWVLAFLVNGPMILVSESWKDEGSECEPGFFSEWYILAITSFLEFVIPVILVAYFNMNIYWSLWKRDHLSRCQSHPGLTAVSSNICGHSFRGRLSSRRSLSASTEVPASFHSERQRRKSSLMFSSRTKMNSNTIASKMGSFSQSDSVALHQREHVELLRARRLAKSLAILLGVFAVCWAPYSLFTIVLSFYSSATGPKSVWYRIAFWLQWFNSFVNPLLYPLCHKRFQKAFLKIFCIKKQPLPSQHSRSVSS

Histamine H1 receptor [2] = biological target: Histamine H1 receptor (Cavia porcellus, UniProt P31389); assay: Antagonist activity at H1R in guinea pig ileum assessed as inhibition of histamine-induced muscle contraction after 15 mins; type: functional, tissue-based; settings: read-out: pA2 (converted)
Chain of Histamine H1 receptor (Cavia porcellus, UniProt P31389) (P31389 whole entry): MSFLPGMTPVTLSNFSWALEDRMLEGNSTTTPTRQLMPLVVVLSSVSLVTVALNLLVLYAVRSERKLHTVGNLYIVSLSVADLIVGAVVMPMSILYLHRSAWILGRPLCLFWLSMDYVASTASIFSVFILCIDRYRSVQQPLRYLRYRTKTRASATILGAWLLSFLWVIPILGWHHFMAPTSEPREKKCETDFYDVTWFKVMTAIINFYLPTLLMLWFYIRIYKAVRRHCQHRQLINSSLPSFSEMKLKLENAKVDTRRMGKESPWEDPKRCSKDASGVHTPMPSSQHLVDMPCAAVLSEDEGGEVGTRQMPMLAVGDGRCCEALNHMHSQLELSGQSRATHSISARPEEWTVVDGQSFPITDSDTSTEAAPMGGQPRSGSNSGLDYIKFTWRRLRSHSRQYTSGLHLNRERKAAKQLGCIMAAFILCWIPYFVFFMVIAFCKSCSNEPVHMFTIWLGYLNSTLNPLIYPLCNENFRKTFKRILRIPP

[3] = biological target: Histamine H1 receptor (Cavia porcellus) (UniProt P31389); assay: Partial agonist activity at H1R in guinea pig ileum assessed as inhibition of histamine-induced muscle contraction after 15 mins; type: functional, tissue-based
Chain of Histamine H1 receptor (Cavia porcellus) (P31389 whole entry): as above
In short: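 Isolated guinea-pig ileum, contraction induced by histamine; test ligand incubated 15 min before the histamine response.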

Histamine H1 receptor [4] = biological target: Histamine H1 receptor (Homo sapiens, UniProt P35367); assay: biochemical; type: cell-based, Sf9
Chain of Histamine H1 receptor (Homo sapiens, UniProt P35367) (P35367 whole entry): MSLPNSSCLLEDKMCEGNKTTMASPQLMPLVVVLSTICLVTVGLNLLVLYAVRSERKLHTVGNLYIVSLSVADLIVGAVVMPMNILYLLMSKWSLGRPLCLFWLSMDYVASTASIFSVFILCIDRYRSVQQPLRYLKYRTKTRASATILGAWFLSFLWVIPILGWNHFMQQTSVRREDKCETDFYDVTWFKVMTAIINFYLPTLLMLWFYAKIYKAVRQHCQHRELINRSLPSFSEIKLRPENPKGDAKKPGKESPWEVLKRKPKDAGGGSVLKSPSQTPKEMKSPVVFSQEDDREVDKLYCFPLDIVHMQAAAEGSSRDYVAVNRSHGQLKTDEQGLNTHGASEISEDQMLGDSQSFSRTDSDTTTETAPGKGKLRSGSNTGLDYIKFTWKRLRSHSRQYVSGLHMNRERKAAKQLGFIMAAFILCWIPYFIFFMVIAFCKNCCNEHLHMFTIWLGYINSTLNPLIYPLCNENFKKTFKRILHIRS

Histamine H4 receptor [5] = biological target: T1, Histamine H4 receptor; assay: Inverse agonist activity at human H4R expressed in Sf9 cells co-expressing RGS19, Galphai2 and Gbeta1gamma2 assessed as […] of [35S]GTPgammaS binding relative to histamine; type: functional
Histamine H4 receptor [6] = biological target: T1, Histamine H4 receptor; assay: Inverse agonist activity at human H4R expressed in Sf9 cells co-expressing RGS19, Galphai2 and Gbeta1gamma2 assessed as […] of [35S]GTPgammaS binding; type: functional
Histamine H4 receptor [7] = biological target: T1, Histamine H4 receptor; assay: Partial agonist activity at human H4R expressed in Sf9 cells co-expressing RGS19, Galphai2 and Gbeta1gamma2 assessed as stimulation of [35S]GTPgammaS binding relative to histamine; type: functional
Histamine H4 receptor [8] = biological target: T1, Histamine H4 receptor; assay: Partial agonist activity at human H4R expressed in Sf9 cells co-expressing RGS19, Galphai2 and Gbeta1gamma2 assessed as stimulation of [35S]GTPgammaS binding; type: functional

Structure (SMILES)	Ki (Histamine H4 receptor [1]) [nM]	Kb (Histamine H1 receptor [2]) [nM]	inhibition [3]	Ki (Histamine H1 receptor [4]) [nM]	Emax (Histamine H4 receptor [5]) [%]	EC50 (Histamine H4 receptor [6]) [nM]	Emax (Histamine H4 receptor [7]) [%]	EC50 (Histamine H4 receptor [8]) [nM]
CN1CCN(C(=O)c2nc3ccccc3[nH]2)CC1	288							
COc1ccc(CN(CCN[C@H]2CCN(C(=O)c3cc4ccccc4[nH]3)C2)c2ccccn2)cc1	27500	8.51	inactive	457				
COc1ccc(CN(CCN(C)CC(C)Nc2ccc3[nH]c(C(=O)N4CCN(C)CC4)cc3c2)c2ccccn2)cc1 (racemic)	14100	12.6	inactive	214				
COc1ccc(CN(CCN(C)CCN2CCN(C(=O)c3cc4cc(Cl)ccc4[nH]3)CC2)c2ccccn2)cc1	6760	7.59	inactive	100				
O=C(c1cc2ccccc2[nH]1)N1CCN(CCN2CCC(Nc3nc4ccccc4n3Cc3ccc(F)cc3)CC2)CC1	10500			5.5				
COc1ccc(CN(CCN(C)CCN2CCN(C(=O)c3cc4ccccc4[nH]3)CC2)c2ccccn2)cc1	8910	4.9	inactive	7.08	< -1	> 100000		
COc1ccc(CN(CCN2CCN(C(=O)c3cc4ccccc4[nH]3)CC2)c2ccccn2)cc1	5890	10.7	inactive	170			88	105000
COc1ccc(CN(CCN2CCN(C(=O)c3cc4cc(Cl)ccc4[nH]3)CC2)c2ccccn2)cc1	15800	20.4	inactive	776				
O=C(c1cc2ccccc2[nH]1)N1CCN(CCOC(c2ccccc2)c2ccccc2)CC1	17800		inactive	224				
COc1ccc(CCN2CCC(Nc3nc4ccccc4n3Cc3ccc(F)cc3)CC2)cc1 [ASTEMIZOLE]	7940							
COc1ccc(CN(CCN2CCN(C(=O)c3nc4ccccc4[nH]3)CC2)c2ccccn2)cc1	22400	7.24	inactive	603				
